# Activity calls are given as the source filed them. The rule behind the calls is not given here.
# What was measured:
# [1] = Prodrug activation in Beagle dog assessed as [[(2S,3S,4R,5R)-5-(2-amino-6-oxo-1H-purin-9-yl)-2,4-difluoro-3-hydroxy-4-methyl-tetrahydrofuran-2-yl]methoxy-hydroxy-phosphoryl]phosphono hydrogen phosphate metabolite formation in liver at 9.69 mg/kg, po measured at 4 hrs post dose by LC-MS/MS analysis; type: ADME, organism-based, Canis lupus familiaris; settings: in vivo
# How it was run: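 Male non-naïve beagle dogs (n=2 per time point), fasted overnight, single oral dose of 9.69 mg/kg (5 mg/kg parent nucleoside equivalent) as a solution in 40% PEG400 in water. Animals anesthetized with pentobarbital before liver collection. Liver NTP measured by negative-ion LC-MS/MS against standards spiked into blank liver homogenate.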
# [2] = Prodrug activation in human hepatocytes assessed as [[(2S,3S,4R,5R)-5-(2-amino-6-oxo-1H-purin-9-yl)-2,4-difluoro-3-hydroxy-4-methyl-tetrahydrofuran-2-yl]methoxy-hydroxy-phosphoryl]phosphono hydrogen phosphate metabolite formation per million cells at 50 uM incubated for 24 hrs by LC-MS/MS analysis; type: ADME, cell-based, Hepatocyte
# How it was run: (§1)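 Primary human hepatocytes (1.5-2 million cells/well) acclimated overnight at 37 °C, 5% CO2, then incubated 24 h with 50 μM extracellular compound. Cells washed with cold 0.9% NaCl and lysed in 70/30 methanol/water. Extract dried and reconstituted, then analysed by LC-MS/MS with an internal standard; reported as pmol per million cells.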
# [3] = Selectivity index, ratio of CC50 for human HuH7 cells infected with HCV con1 subgenomic replicon to EC50 for HCV con1 subgenomic replicon; type: toxicity; settings: read-out: Ratio CC50/EC50
# How it was run: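 Ratio of CC50 (CellTiter-Blue viability after 3 days) to EC50 (HCV RNA by QRT-PCR). Both were measured in Huh-7 Con1 subgenomic replicon cells in DMEM with 2% FBS and 0.5% DMSO at 37 °C.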
# [4] = Cytotoxicity against human HuH7 cells infected with HCV con1 subgenomic replicon assessed as reduction in cell viability measured after 3 days by CellTiter-blue cell viability assay; type: cell-based, Huh-7
# How it was run: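 Run in the replicon-bearing Huh-7 cells under the same settings as the antiviral read (DMEM, 2% FBS, 0.5% DMSO, no G418, 37 °C). After 3 days of treatment, viability was read with CellTiter-Blue and CC50 was derived by curve fitting.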
# [5] = Prodrug activation in human hepatocytes assessed as nucleoside monophosphate metabolite formation per million cells incubated for 24 hrs; type: ADME, cell-based, Hepatocyte; how it was run: as §1
# [6] = test system: Hepatitis C virus; test: Antiviral activity against HCV con1 subgenomic replicon infected in human HuH7 cells assessed as reduction in viral RNA level by qRT-PCR analysis; type: functional, organism-based, Hepacivirus hominis; settings: isolate Con1, Huh-7
# How it was run: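 Huh-7 cells carrying a subgenomic Con1 HCV replicon (neomycin phosphotransferase, kept under 0.25 mg/ml G418) were exposed to serially diluted compound in DMEM with 2% FBS and 0.5% DMSO, without G418, at 37 °C. Total RNA was extracted and HCV RNA copies were measured by multiplex QRT-PCR (Taqman). EC50 was obtained by 4-parameter curve fit.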
# [7] = target: RNA-directed RNA polymerase (Hepacivirus hominis) (UniProt O39930); test: Inhibition of HCV NS5B RNA-dependent RNA polymerase 10-mer elongation complex assessed as chain termination of RNA synthesis by measuring reduction in 11-mer RNA product formation at 100 uM incubated for 1 min by polyacrylamide gel based method
# RNA-directed RNA polymerase (Hepacivirus hominis), sequence (O39930 1-591): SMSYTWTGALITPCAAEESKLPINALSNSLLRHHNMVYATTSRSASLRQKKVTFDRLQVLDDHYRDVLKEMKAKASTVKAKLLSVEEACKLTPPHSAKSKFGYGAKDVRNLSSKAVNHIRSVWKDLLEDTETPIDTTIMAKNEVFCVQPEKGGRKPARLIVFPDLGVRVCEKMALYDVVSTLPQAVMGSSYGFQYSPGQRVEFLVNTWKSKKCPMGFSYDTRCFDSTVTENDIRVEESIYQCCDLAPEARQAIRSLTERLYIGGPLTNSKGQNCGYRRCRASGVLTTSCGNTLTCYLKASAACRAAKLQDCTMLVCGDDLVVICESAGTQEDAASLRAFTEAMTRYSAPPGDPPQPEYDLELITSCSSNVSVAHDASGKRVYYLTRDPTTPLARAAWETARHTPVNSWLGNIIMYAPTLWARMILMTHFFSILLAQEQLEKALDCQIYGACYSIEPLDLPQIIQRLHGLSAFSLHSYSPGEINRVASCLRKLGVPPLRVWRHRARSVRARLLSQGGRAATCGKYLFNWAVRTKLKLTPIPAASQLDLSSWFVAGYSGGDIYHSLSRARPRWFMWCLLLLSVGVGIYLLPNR
# How it was run: (§2)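 The NS5B elongation complex was built from 6.5 μM NS5B, 20 μM pGG, 20 μM 20-nt RNA template, 25 μM ATP and 12.5 μM GTP (pH 7.0 buffer, 2 h, 30 °C), giving a 9-mer. It was extended to a 10-mer with 33P-CTP for 30 s, then pelleted, washed and resuspended. The complex was elongated with 100 μM of each NTP in 40 mM Tris pH 7.4, 150 mM NaCl, 2 mM MgCl2 and 5 mM DTT for 1 min at 30 °C. Products were resolved on 22.5% urea PAGE and quantified by phosphorimager.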
# [8] = target: T1, DNA polymerase alpha (Homo sapiens, UniProt P09884); test: Inhibition of human DNA polymerase alpha at 100 uM using calf DNA as substrate by microbeta scintillation counting method relative to control; settings: human DNA polymerase alpha enzyme, probe calf DNA
# T1 sequence (P09884 whole entry): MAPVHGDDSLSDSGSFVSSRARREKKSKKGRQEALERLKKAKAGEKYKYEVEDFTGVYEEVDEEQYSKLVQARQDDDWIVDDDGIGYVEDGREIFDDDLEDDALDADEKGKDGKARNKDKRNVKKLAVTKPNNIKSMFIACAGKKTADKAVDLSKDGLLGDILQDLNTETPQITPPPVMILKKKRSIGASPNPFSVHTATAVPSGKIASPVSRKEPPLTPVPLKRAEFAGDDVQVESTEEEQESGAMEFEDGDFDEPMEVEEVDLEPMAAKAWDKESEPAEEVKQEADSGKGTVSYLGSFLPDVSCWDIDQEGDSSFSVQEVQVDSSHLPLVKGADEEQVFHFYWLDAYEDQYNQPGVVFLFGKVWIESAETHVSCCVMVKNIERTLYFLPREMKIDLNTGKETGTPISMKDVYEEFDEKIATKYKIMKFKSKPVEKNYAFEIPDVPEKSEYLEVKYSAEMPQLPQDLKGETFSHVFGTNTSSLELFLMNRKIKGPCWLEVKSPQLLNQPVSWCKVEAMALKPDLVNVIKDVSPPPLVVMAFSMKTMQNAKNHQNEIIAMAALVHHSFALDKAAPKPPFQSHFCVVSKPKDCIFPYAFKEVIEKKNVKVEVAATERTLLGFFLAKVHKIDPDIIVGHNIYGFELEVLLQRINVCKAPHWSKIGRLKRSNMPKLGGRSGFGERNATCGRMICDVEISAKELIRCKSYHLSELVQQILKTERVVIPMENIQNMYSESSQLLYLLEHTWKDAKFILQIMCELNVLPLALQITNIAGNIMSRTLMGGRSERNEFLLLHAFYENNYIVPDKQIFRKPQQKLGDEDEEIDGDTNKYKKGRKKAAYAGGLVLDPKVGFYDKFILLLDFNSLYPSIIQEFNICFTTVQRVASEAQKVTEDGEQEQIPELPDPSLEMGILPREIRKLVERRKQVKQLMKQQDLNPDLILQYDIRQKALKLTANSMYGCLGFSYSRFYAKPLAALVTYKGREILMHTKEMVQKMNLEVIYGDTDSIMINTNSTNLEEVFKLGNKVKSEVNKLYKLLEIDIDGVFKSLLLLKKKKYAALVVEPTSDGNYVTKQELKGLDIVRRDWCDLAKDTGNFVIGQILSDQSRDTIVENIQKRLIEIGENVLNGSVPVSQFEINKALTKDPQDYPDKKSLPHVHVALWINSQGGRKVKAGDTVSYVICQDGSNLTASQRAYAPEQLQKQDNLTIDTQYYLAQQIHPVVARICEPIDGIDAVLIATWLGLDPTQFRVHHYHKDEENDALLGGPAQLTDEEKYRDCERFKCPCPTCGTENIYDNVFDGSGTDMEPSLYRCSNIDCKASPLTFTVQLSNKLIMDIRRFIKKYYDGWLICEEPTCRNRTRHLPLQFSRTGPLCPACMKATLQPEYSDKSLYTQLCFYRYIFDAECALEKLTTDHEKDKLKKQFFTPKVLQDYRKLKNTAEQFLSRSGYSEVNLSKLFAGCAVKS
# How it was run: (§3)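 Activated calf thymus DNA served as template for each polymerase, in 50 mM Tris-HCl pH 8.0, 60 mM KCl, 5 mM MgCl2 and 4 mM DTT with 2 μM each of dCTP, dATP and dGTP plus 2.5 μCi 3H-dTTP. Test NTP was at 100 μM. DNA products were precipitated with 20% TCA and counted by microplate scintillation. Results are reported as percent inhibition with standard deviation.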
# [9] = target: RNA-directed RNA polymerase (Hepacivirus hominis) (UniProt O39930); test: Inhibition of HCV NS5B RNA-dependent RNA polymerase 10-mer elongation complex assessed as chain termination of RNA synthesis by measuring reduction in 20-mer RNA product formation at 100 uM incubated for 1 min in presence of UTP and ATP by polyacrylamide gel based method; how it was run: as §2
# [10] = test system: DNA polymerase gamma; test: Inhibition of human DNA polymerase gamma at 100 uM using calf DNA as substrate by microbeta scintillation counting method relative to control; settings: human DNA polymerase gamma enzyme, probe calf DNA; how it was run: as §3
# [11] = target: RNA-directed RNA polymerase (Hepacivirus hominis, UniProt O39930); test: Inhibition of HCV NS5B RNA-dependent RNA polymerase activity assessed as reduction in radiolabeled ribonucleotide monophosphates incorporation into RNA using cIRES template measured after 2 hrs by microscintillation counting method
# RNA-directed RNA polymerase, sequence (O39930 whole entry): as the sequence (O39930 1-591) above
# How it was run: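 Reactions contained 100 nM NS5B, 50 nM cIRES RNA template, 1 μM tritiated CTP, 1 μM ATP, 1 μM GTP and 0.5 μM UTP in 40 mM Tris-HCl pH 8.0, 20 mM NaCl, 3 mM DTT and 4 mM MgCl2, with serially diluted inhibitor. Incubation was 2 h at 30 °C, then TCA precipitation and scintillation counting of acid-insoluble RNA. Values are the mean of n ≥ 2 determinations.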
# [12] = Inhibition of RNA polymerase 2 in human HeLa cell nuclear extract assessed as reduction in RNA transcription by polyacrylamide gel electrophoresis method; type: cell-based
# How it was run: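 In vitro transcription used HeLa cell nuclear extract. RNA products were resolved on 6% TBE-urea polyacrylamide gels.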
# [13] = species on record: Homo sapiens; test: Substrate activity at human mitochondrial RNA polymerase assessed as nucleotide incorporation into RNA at 100 uM using [33P]-labeled 5'-UUUUGCCGCGCC-3' and 3'-CGGCGCGGCACGTAAGGG-5' RNA/DNA primer/template by polyacrylamide gel electrophoresis method
# How it was run: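 Single-turnover conditions: 100 nM 33P-labelled RNA/DNA primer/template with 320 nM human mitochondrial RNA polymerase in excess. Each NTP was tested at 100 μM. ATP, UTP and CTP gauged misincorporation opposite the templating CMP. Products were run on 22.5% TBE-urea sequencing gels and bands quantified by phosphorimager.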
# [14] = target: DNA polymerase beta (Homo sapiens, UniProt P06746); test: Inhibition of human DNA polymerase beta at 100 uM using calf DNA as substrate by microbeta scintillation counting method relative to control; settings: human DNA polymerase beta enzyme, probe calf DNA; how it was run: as §3
# [15] = Cytotoxicity against human HuH7 cells incubated for 8 days by cellTiter-Glo assay; type: cell-based, Huh-7
# How it was run: (§4)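 Cells (1×10^5/well) on collagen I-coated wells, first kept 8 days in recommended medium without drug, then exposed to compound for 8 days with refeeding every other day. Viability read by CellTiter-Glo luminescence; CC50 derived by curve fitting.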
# [16] = Cytotoxicity against human HepG2 cells incubated for 8 days by cellTiter-Glo assay; type: cell-based; how it was run: as §4
# [17] = Cytotoxicity against human A549 cells incubated for 8 days by cellTiter-Glo assay; type: cell-based; how it was run: as §4
# [18] = Cytotoxicity against human HeLa cells incubated for 8 days by cellTiter-Glo assay; type: cell-based; how it was run: as §4
# [19] = Cytotoxicity against human U937 cells incubated for 8 days by cellTiter-Glo assay; type: cell-based, U-937; how it was run: as §4
# [20] = Cytotoxicity against human MT4 cells incubated for 8 days by cellTiter-Glo assay; type: cell-based; how it was run: as §4
SMILES,Drug metabolism [1] [µM],Drug metabolism [2] [pmol],selectivity ratio [3],CC50 at 72 h [4] [nM],Drug metabolism [5] [pmol],EC50 [6] [nM],inhibition [7],inhibition at 100 µM [8] [%],inhibition [9],inhibition at 100 µM [10] [%],IC50 [11] [nM],IC50 [12] [nM],Activity [13],inhibition at 100 µM [14] [%],CC50 at 192 h [15] [nM],CC50 at 192 h [16] [nM],CC50 at 192 h [17] [nM],CC50 at 192 h [18] [nM],CC50 at 192 h [19] [nM],CC50 at 192 h [20] [nM]
CCOc1nc(N)nc2c1ncn2[C@@H]1O[C@](F)(CO[P@](=O)(N[C@@H](C)C(=O)OC(C)C)Oc2ccccc2)[C@@H](O)[C@@]1(C)F,6.33,174,> 1700,> 100000,67.1,57,–,–,–,–,–,–,–,–,–,–,–,–,–,–
C[C@]1(F)[C@H](n2cnc3c(=O)[nH]c(N)nc32)O[C@](F)(COP(=O)(O)OP(=O)(O)OP(=O)(O)O)[C@H]1O,–,–,–,–,–,–,inactive,73.2,Active,29.8,160,> 100000,inactive,16.3,–,–,–,–,–,–
CCOc1nc(N)nc2c1ncn2[C@@H]1O[C@](F)(CO[P@@](=O)(N[C@@H](C)C(=O)OC(C)C)Oc2ccccc2)[C@@H](O)[C@@]1(C)F,22.3,321,> 20000,> 100000,105,5,–,–,–,–,–,–,–,–,–,–,–,–,–,–
CCOc1nc(N)nc2c1ncn2[C@@H]1O[C@H](COP(=O)(N[C@@H](C)C(=O)OCC(C)(C)C)Oc2cccc3ccccc23)[C@@H](O)[C@@]1(C)O (some centres undefined),–,–,47.1,16400,–,348,–,–,–,–,–,–,–,–,350,1500,7800,13400,170,960

# Reference: ChEMBL document CHEMBL4622986, “Synthesis and Anti-HCV Activity of Sugar-Modified Guanosine Analogues: Discovery of AL-611 as an HCV NS5B Polymerase Inhibitor for the Treatment of Chronic Hepatitis C” (J Med Chem, 2020)
